# Tests used:
# [1] = test system: Helicobacter pylori; assay: Antibacterial activity against CagA-expressing Helicobacter pylori 10Kb isolated from gastric carcinoma patient after 48 hrs compound exposure followed by incubation on Columbia-blood agar plate for 3 to 5 days; format: functional
# Procedure, shortened: (§1)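 Compound dissolved in water with 4% DMSO, filter-sterilized, and serially twofold diluted in Brucella broth with 10% bovine fetal serum. Inoculum from 48 h microaerobic Brucella agar-BFS cultures, added at approximately 10^6 CFU/mL final. Broth incubated microaerobically at 37 °C for 24 or 48 h, then each dilution subcultured onto Columbia-blood agar. MBC is the lowest concentration with no growth on subculture. Triplicate; mean ± SD.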
# [2] = test system: Helicobacter pylori; assay: Antibacterial activity against CagA-expressing Helicobacter pylori 17C7 isolated from gastric carcinoma patient after 48 hrs compound exposure followed by incubation on Columbia-blood agar plate for 3 to 5 days; format: functional; procedure, shortened: as §1
# [3] = test system: Helicobacter pylori; assay: Antibacterial activity against CagA-expressing Helicobacter pylori 18C7 isolated from gastric carcinoma patient after 48 hrs compound exposure followed by incubation on Columbia-blood agar plate for 3 to 5 days; format: functional; procedure, shortened: as §1
# [4] = test system: Helicobacter pylori; assay: Antibacterial activity against CagA-expressing Helicobacter pylori 4Cb isolated from gastric carcinoma patient after 48 hrs compound exposure followed by incubation on Columbia-blood agar plate for 3 to 5 days; format: functional; procedure, shortened: as §1
# [5] = test system: Helicobacter pylori; assay: Antibacterial activity against CagA-expressing Helicobacter pylori 3Cb isolated from gastric carcinoma patient after 48 hrs compound exposure followed by incubation on Columbia-blood agar plate for 3 to 5 days; format: functional; procedure, shortened: as §1
# [6] = test system: Helicobacter pylori; assay: Antibacterial activity against CagA-expressing Helicobacter pylori 1C1 isolated from gastric carcinoma patient after 48 hrs compound exposure followed by incubation on Columbia-blood agar plate for 3 to 5 days; format: functional; procedure, shortened: as §1
# [7] = test system: Helicobacter pylori; assay: Antibacterial activity against CagA-expressing Helicobacter pylori 2Ca isolated from gastric carcinoma patient after 48 hrs compound exposure followed by incubation on Columbia-blood agar plate for 3 to 5 days; format: functional; procedure, shortened: as §1
# [8] = test system: Helicobacter pylori; assay: Bactericidal activity against CagA-deficient Helicobacter pylori G50 isolated from chronic gastritis patient compound exposure followed by incubation on Columbia-blood agar plate for 3 to 5 days; format: functional, organism-based; settings: TDE = time-dependent effect
# Procedure, shortened: (§2)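 Broth microdilution MBC against clinical H. pylori isolates (cagA by PCR; stocks kept frozen in Columbia broth with 20% glycerol). Compound dissolved in water with 4% DMSO, filter-sterilized, double diluted in Brucella broth with 10% fetal bovine serum. Inoculum about 10^6 CFU/mL from 48 h microaerobic Brucella agar-BFS cultures. Plates held microaerobically at 37 °C for 24 and 48 h. Each well was then spotted onto Columbia-blood agar for 3-5 days. MBC is the lowest concentration giving no regrowth. Triplicate, mean ± SD.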
# [9] = test system: Helicobacter pylori; assay: Bactericidal activity against CagA-deficient Helicobacter pylori G21b isolated from chronic gastritis patient compound exposure followed by incubation on Columbia-blood agar plate for 3 to 5 days; format: functional, organism-based; settings: TDE = time-dependent effect; procedure, shortened: as §2
# [10] = test system: Helicobacter pylori; assay: Bactericidal activity against CagA-deficient Helicobacter pylori G104 isolated from chronic gastritis patient compound exposure followed by incubation on Columbia-blood agar plate for 3 to 5 days; format: functional, organism-based; settings: TDE = time-dependent effect; procedure, shortened: as §2
# [11] = test system: Helicobacter pylori; assay: Bactericidal activity against CagA-deficient Helicobacter pylori Ba142 isolated from chronic gastritis patient compound exposure followed by incubation on Columbia-blood agar plate for 3 to 5 days; format: functional, organism-based; settings: TDE = time-dependent effect; procedure, shortened: as §2
# [12] = test system: Helicobacter pylori; assay: Bactericidal activity against CagA-deficient Helicobacter pylori NS23 isolated from chronic gastritis patient compound exposure followed by incubation on Columbia-blood agar plate for 3 to 5 days; format: functional, organism-based; settings: TDE = time-dependent effect; procedure, shortened: as §2
# [13] = test system: Helicobacter pylori; assay: Bactericidal activity against CagA-deficient Helicobacter pylori 328 KM isolated from chronic gastritis patient compound exposure followed by incubation on Columbia-blood agar plate for 3 to 5 days; format: functional, organism-based; settings: TDE = time-dependent effect; procedure, shortened: as §2
# [14] = test system: Helicobacter pylori; assay: Bactericidal activity against CagA-deficient Helicobacter pylori G12 isolated from chronic gastritis patient compound exposure followed by incubation on Columbia-blood agar plate for 3 to 5 days; format: functional, organism-based; settings: TDE = time-dependent effect; procedure, shortened: as §2
# [15] = test system: Helicobacter pylori; assay: Bactericidal activity against CagA-deficient Helicobacter pylori G204 isolated from chronic gastritis patient compound exposure followed by incubation on Columbia-blood agar plate for 3 to 5 days; format: functional, organism-based; settings: TDE = time-dependent effect; procedure, shortened: as §2
# [16] = test system: Helicobacter pylori; assay: Bactericidal activity against CagA-expressing Helicobacter pylori CCUG17874 isolated from chronic gastritis patient compound exposure followed by incubation on Columbia-blood agar plate for 3 to 5 days; format: functional, organism-based; settings: TDE = time-dependent effect; procedure, shortened: as §2
# [17] = test system: Helicobacter pylori; assay: Bactericidal activity against CagA-expressing Helicobacter pylori MDO21 isolated from chronic gastritis patient compound exposure followed by incubation on Columbia-blood agar plate for 3 to 5 days; format: functional, organism-based; settings: TDE = time-dependent effect; procedure, shortened: as §2
# [18] = test system: Helicobacter pylori; assay: Bactericidal activity against CagA-expressing Helicobacter pylori MD6 isolated from chronic gastritis patient compound exposure followed by incubation on Columbia-blood agar plate for 3 to 5 days; format: functional, organism-based; settings: TDE = time-dependent effect; procedure, shortened: as §2
# [19] = test system: Helicobacter pylori; assay: Bactericidal activity against CagA-expressing Helicobacter pylori 328 isolated from chronic gastritis patient compound exposure followed by incubation on Columbia-blood agar plate for 3 to 5 days; format: functional, organism-based; settings: TDE = time-dependent effect; procedure, shortened: as §2
# [20] = test system: Helicobacter pylori; assay: Bactericidal activity against CagA-expressing Helicobacter pylori G27 isolated from chronic gastritis patient compound exposure followed by incubation on Columbia-blood agar plate for 3 to 5 days; format: functional; settings: TDE = time-dependent effect; procedure, shortened: as §2
# [21] = test system: Helicobacter pylori; assay: Bactericidal activity against CagA-expressing Helicobacter pylori Ma01 isolated from chronic gastritis patient compound exposure followed by incubation on Columbia-blood agar plate for 3 to 5 days; format: functional, organism-based; settings: TDE = time-dependent effect; procedure, shortened: as §2
# [22] = test system: Helicobacter pylori; assay: Bactericidal activity against CagA-expressing Helicobacter pylori SI10 isolated from chronic gastritis patient compound exposure followed by incubation on Columbia-blood agar plate for 3 to 5 days; format: functional, organism-based; settings: TDE = time-dependent effect; procedure, shortened: as §2
# [23] = test system: Helicobacter pylori; assay: Bactericidal activity against CagA-expressing Helicobacter pylori G39 isolated from chronic gastritis patient compound exposure followed by incubation on Columbia-blood agar plate for 3 to 5 days; format: functional, organism-based; settings: TDE = time-dependent effect; procedure, shortened: as §2
# [24] = test system: Helicobacter pylori; assay: Bactericidal activity against CagA-expressing Helicobacter pylori G20 isolated from chronic gastritis patient compound exposure followed by incubation on Columbia-blood agar plate for 3 to 5 days; format: functional, organism-based; settings: TDE = time-dependent effect; procedure, shortened: as §2
# [25] = test system: Helicobacter pylori; assay: Antibacterial activity against CagA-expressing Helicobacter pylori 3Cb isolated from gastric carcinoma patient after 24 hrs compound exposure followed by incubation on Columbia-blood agar plate for 3 to 5 days; format: functional; procedure, shortened: as §1
# [26] = test system: Helicobacter pylori; assay: Antibacterial activity against CagA-expressing Helicobacter pylori 1C1 isolated from gastric carcinoma patient after 24 hrs compound exposure followed by incubation on Columbia-blood agar plate for 3 to 5 days; format: functional; procedure, shortened: as §1
# [27] = test system: Helicobacter pylori; assay: Antibacterial activity against CagA-expressing Helicobacter pylori 2Ca isolated from gastric carcinoma patient after 24 hrs compound exposure followed by incubation on Columbia-blood agar plate for 3 to 5 days; format: functional; procedure, shortened: as §1
# [28] = test system: Helicobacter pylori; assay: Antibacterial activity against CagA-deficient Helicobacter pylori G50 isolated from chronic gastritis patient after 48 hrs compound exposure followed by incubation on Columbia-blood agar plate for 3 to 5 days; format: functional; procedure, shortened: as §1
# [29] = test system: Helicobacter pylori; assay: Antibacterial activity against CagA-deficient Helicobacter pylori G21b isolated from chronic gastritis patient after 48 hrs compound exposure followed by incubation on Columbia-blood agar plate for 3 to 5 days; format: functional; procedure, shortened: as §1
# [30] = test system: Helicobacter pylori; assay: Antibacterial activity against CagA-deficient Helicobacter pylori G104 isolated from chronic gastritis patient after 48 hrs compound exposure followed by incubation on Columbia-blood agar plate for 3 to 5 days; format: functional; procedure, shortened: as §1
# [31] = test system: Helicobacter pylori; assay: Antibacterial activity against CagA-deficient Helicobacter pylori Ba142 isolated from chronic gastritis patient after 48 hrs compound exposure followed by incubation on Columbia-blood agar plate for 3 to 5 days; format: functional; procedure, shortened: as §1
# [32] = test system: Helicobacter pylori; assay: Antibacterial activity against CagA-deficient Helicobacter pylori NS23 isolated from chronic gastritis patient after 48 hrs compound exposure followed by incubation on Columbia-blood agar plate for 3 to 5 days; format: functional; procedure, shortened: as §1
# [33] = test system: Helicobacter pylori; assay: Antibacterial activity against CagA-deficient Helicobacter pylori 328 KM isolated from chronic gastritis patient after 48 hrs compound exposure followed by incubation on Columbia-blood agar plate for 3 to 5 days; format: functional; procedure, shortened: as §1
# [34] = test system: Helicobacter pylori; assay: Antibacterial activity against CagA-deficient Helicobacter pylori G12 isolated from chronic gastritis patient after 48 hrs compound exposure followed by incubation on Columbia-blood agar plate for 3 to 5 days; format: functional; procedure, shortened: as §1
smiles,measurement,setting,value
Oc1ccc(/C=C/c2cc(O)cc(O)c2)cc1 [RESVERATROL],MBC,[1],147 µg/mL
same,MBC,[2],37 µg/mL
same,MBC,[3],37 µg/mL
same,MBC,[4],147 µg/mL
same,MBC,[5],40 µg/mL
same,MBC,[6],80 µg/mL
same,MBC,[7],160 µg/mL
same,Activity,[8],tde
same,Activity,[9],tde
same,Activity,[10],tde
same,Activity,[11],tde
same,Activity,[12],tde
same,Activity,[13],tde
same,Activity,[14],tde
same,Activity,[15],tde
same,Activity,[16],tde
same,Activity,[17],tde
same,Activity,[18],tde
same,Activity,[19],tde
same,Activity,[20],tde
same,Activity,[21],tde
same,Activity,[22],tde
same,Activity,[23],tde
same,Activity,[24],tde
same,MBC,[25],40 µg/mL
same,MBC,[26],80 µg/mL
same,MBC,[27],160 µg/mL
same,MBC,[28],295 µg/mL
same,MBC,[29],295 µg/mL
same,MBC,[30],295 µg/mL
same,MBC,[31],295 µg/mL
same,MBC,[32],147 µg/mL
same,MBC,[33],147 µg/mL
same,MBC,[34],324 µg/mL

# Source: ChEMBL document CHEMBL1932999, “Increased susceptibility to resveratrol of Helicobacter pylori strains isolated from patients with gastric carcinoma” (2011)
